# Assay results: ChEMBL document CHEMBL1145027, “Design and synthesis of statine-based cell-permeable peptidomimetic inhibitors of human beta-secretase” (J Med Chem, 2003)
# pEC50, pIC50: −log10 of the molar value. Where a SMILES comes first, the peptide text is derived from it. [ ]: non-standard residue; d: D form. Sta = CC(C)C[C@H](N)[C@@H](O)CC(=O)O
# Target: Beta-secretase 1 (Homo sapiens, UniProt P56817)
# Assay: Inhibition of human beta-secretase (BACE) in MBP-C125 assay
# Method in brief: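 BACE activity measured with maltose-binding protein fused C-125 (MBP-C125) substrate; IC50 taken as the concentration giving 50% inhibition of enzyme activity, averaged from two or more runs.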
# Chain of Beta-secretase 1 (P56817 whole entry): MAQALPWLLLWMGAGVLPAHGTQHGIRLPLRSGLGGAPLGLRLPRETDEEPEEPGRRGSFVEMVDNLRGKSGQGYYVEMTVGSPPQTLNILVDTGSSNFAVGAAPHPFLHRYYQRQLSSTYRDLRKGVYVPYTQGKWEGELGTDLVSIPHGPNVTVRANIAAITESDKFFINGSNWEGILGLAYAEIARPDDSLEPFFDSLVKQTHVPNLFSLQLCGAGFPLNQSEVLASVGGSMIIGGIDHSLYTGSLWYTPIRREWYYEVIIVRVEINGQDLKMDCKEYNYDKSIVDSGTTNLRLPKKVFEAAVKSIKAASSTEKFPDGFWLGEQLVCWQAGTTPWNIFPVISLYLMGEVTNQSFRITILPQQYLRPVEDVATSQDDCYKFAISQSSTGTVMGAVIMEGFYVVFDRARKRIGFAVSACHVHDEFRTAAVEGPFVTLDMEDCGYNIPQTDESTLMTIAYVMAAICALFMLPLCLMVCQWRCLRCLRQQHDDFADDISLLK
row,pIC50,SMILES
1,4.85,CC(C)CC(NC(=O)C(O)c1ccccc1Oc1ccccc1)[C@@H](O)CC(=O)N[C@@H](C(=O)N[C@H](C)C(=O)N[C@H](CCC(=O)O)C(=O)N[C@H](Cc1ccccc1)C(=O)O)C(C)C (stereo partly specified)
2,4.30,COC(=O)CCCCC(=O)NC(CC(C)C)[C@@H](O)CC(=O)N[C@@H](C(=O)N[C@H](C)C(=O)N[C@H](CCC(=O)O)C(=O)N[C@H](Cc1ccccc1)C(=O)O)C(C)C (stereo partly specified)
3,4.32,CC(C)CC(NC(=O)c1ccc2ccccc2c1)[C@@H](O)CC(=O)N[C@@H](C(=O)N[C@H](C)C(=O)N[C@H](CCC(=O)O)C(=O)N[C@H](Cc1ccccc1)C(=O)O)C(C)C (stereo partly specified)
4,5.52,CC(C)C[C@H](NC(=O)C(O)c1cccc2ccccc12)[C@@H](O)CC(=O)N[C@H](C(=O)NC1C[C@@H](C(=O)O)C[C@@H](C(=O)O)C1)C(C)C (stereo partly specified)
5,6.52,CSCC[C@H](NC(=O)[C@@H](NC(C)=O)C(C)C)C(=O)N[C@@H](CC(C)C)[C@@H](O)CC(=O)N[C@H](C(=O)N[C@@H](C)C(=O)N[C@@H](CCC(=O)O)C(=O)N[C@@H](Cc1ccccc1)C(=O)O)C(C)C (Ac-VM[Sta]VAEF-OH)
6,5.22,CC(C)CC(NC(=O)C(O)c1cccc(Oc2ccccc2)c1)[C@@H](O)CC(=O)N[C@@H](C(=O)N[C@H](C)C(=O)N[C@H](CCC(=O)O)C(=O)N[C@H](Cc1ccccc1)C(=O)O)C(C)C (stereo partly specified)
7,5.40,CSCC[C@H](NC(=O)[C@@H](NC(=O)OC(C)(C)C)C(C)C)C(=O)NC(CC(C)C)[C@@H](O)CC(=O)N[C@@H](C(=O)NCc1cccc(C(=O)O)c1)C(C)C (stereo partly specified)
8,4.25,CC(C)CC(NC(=O)Cc1ccc(-c2ccccc2)cc1)[C@@H](O)CC(=O)N[C@@H](C(=O)N[C@H](C)C(=O)N[C@H](CCC(=O)O)C(=O)N[C@H](Cc1ccccc1)C(=O)O)C(C)C (stereo partly specified)
9,4.60,CC(C)CC(NC(=O)CCCOc1ccccc1)[C@@H](O)CC(=O)N[C@@H](C(=O)N[C@H](C)C(=O)N[C@H](CCC(=O)O)C(=O)N[C@H](Cc1ccccc1)C(=O)O)C(C)C (stereo partly specified)
10,4.33,CSCC[C@H](NC(=O)[C@@H](NC(=O)OC(C)(C)C)C(C)C)C(=O)NC(CC(C)C)[C@@H](O)CC(=O)N[C@@H](C(=O)NCCCC(=O)O)C(C)C (stereo partly specified)
11,< 4.00,CSCC[C@H](NC(=O)[C@@H](NC(=O)OC(C)(C)C)C(C)C)C(=O)NC(CC(C)C)[C@@H](O)CC(=O)N[C@@H](C(=O)NCc1ccc2c(c1)OCO2)C(C)C (stereo partly specified)
12,4.38,CC(C)CC(NC(=O)Cc1cccc2ccccc12)[C@@H](O)CC(=O)N[C@@H](C(=O)N[C@H](C)C(=O)N[C@H](CCC(=O)O)C(=O)N[C@H](Cc1ccccc1)C(=O)O)C(C)C (stereo partly specified)
13,3.89,CC(C)CC(NC(=O)Cc1ccccc1)[C@@H](O)CC(=O)N[C@@H](C(=O)N[C@H](C)C(=O)N[C@H](CCC(=O)O)C(=O)N[C@H](Cc1ccccc1)C(=O)O)C(C)C (stereo partly specified)
14,4.52,CSCC[C@H](NC(=O)[C@@H](NC(=O)OC(C)(C)C)C(C)C)C(=O)NC(CC(C)C)[C@@H](O)CC(=O)N[C@@H](C(=O)NCCC(=O)O)C(C)C (stereo partly specified)
15,4.30,CC(C)C[C@H](NC(=O)C(O)c1cccc2ccccc12)[C@@H](O)CC(=O)N[C@H](C(=O)NCc1ccc(C(=O)O)cc1)C(C)C (stereo partly specified)
16,< 3.70,CSCC[C@H](NC(=O)[C@@H](NC(=O)OC(C)(C)C)C(C)C)C(=O)NC(CC(C)C)[C@@H](O)CC(=O)N[C@@H](C(=O)NC1CCCCC1)C(C)C (stereo partly specified)
17,< 3.70,CCCCNC(=O)[C@H](NC(=O)C[C@H](O)C(CC(C)C)NC(=O)[C@H](CCSC)NC(=O)[C@@H](NC(=O)OC(C)(C)C)C(C)C)C(C)C (stereo partly specified)
18,5.52,CC(C)CC(NC(=O)C(O)c1ccccc1Br)[C@@H](O)CC(=O)N[C@@H](C(=O)N[C@H](C)C(=O)N[C@H](CCC(=O)O)C(=O)N[C@H](Cc1ccccc1)C(=O)O)C(C)C (stereo partly specified)
19,5.40,CSCC[C@H](NC(=O)[C@@H](NC(=O)OC(C)(C)C)C(C)C)C(=O)NC(CC(C)C)[C@@H](O)CC(=O)N[C@@H](C(=O)NCc1ccc(C(=O)O)cc1)C(C)C (stereo partly specified)
20,4.55,CC(C)Cc1ccc(C(=O)NC(CC(C)C)[C@@H](O)CC(=O)N[C@@H](C(=O)N[C@H](C)C(=O)N[C@H](CCC(=O)O)C(=O)N[C@H](Cc2ccccc2)C(=O)O)C(C)C)cc1 (stereo partly specified)

row,pIC50,SMILES
1,4.57,CCCCOc1ccc(C(=O)NC(CC(C)C)[C@@H](O)CC(=O)N[C@@H](C(=O)N[C@H](C)C(=O)N[C@H](CCC(=O)O)C(=O)N[C@H](Cc2ccccc2)C(=O)O)C(C)C)cc1 (stereo partly specified)
2,6.92,"COC(=O)[C@@H]1CC(NC(=O)[C@H](NC(=O)C[C@H](O)[C@@H](Cc2cc(F)cc(F)c2)NC(=O)C(O)c2ccccc2-c2ccccc2)C(C)C)C[C@H](C(=O)OC)C1 (single isomer, unassigned; isomer 1)"
3,4.77,CC(C)CC(NC(=O)[C@@H](O)c1ccccc1)[C@@H](O)CC(=O)N[C@@H](C(=O)N[C@H](C)C(=O)N[C@H](CCC(=O)O)C(=O)N[C@H](Cc1ccccc1)C(=O)O)C(C)C (stereo partly specified)
4,< 3.70,CSCC[C@H](NC(=O)[C@@H](NC(=O)OC(C)(C)C)C(C)C)C(=O)NC(CC(C)C)[C@@H](O)CC(=O)N[C@@H](C(=O)NCc1ccccc1)C(C)C (stereo partly specified)
5,4.55,CO[C@H](C(=O)NC(CC(C)C)[C@@H](O)CC(=O)N[C@@H](C(=O)N[C@H](C)C(=O)N[C@H](CCC(=O)O)C(=O)N[C@H](Cc1ccccc1)C(=O)O)C(C)C)c1ccccc1 (stereo partly specified)
6,3.85,CC(C)CC(NC(=O)Cc1ccc(F)cc1F)[C@@H](O)CC(=O)N[C@@H](C(=O)N[C@H](C)C(=O)N[C@H](CCC(=O)O)C(=O)N[C@H](Cc1ccccc1)C(=O)O)C(C)C (stereo partly specified)
7,5.00,COC(=O)[C@@H]1CC(NC(=O)[C@H](NC(=O)C[C@H](O)C(CC(C)C)NC(=O)[C@H](CCSC)NC(=O)[C@@H](NC(=O)OC(C)(C)C)C(C)C)C(C)C)C[C@H](C(=O)OC)C1 (stereo partly specified)
8,6.52,CSCC[C@H](NC(=O)[C@@H](NC(=O)OC(C)(C)C)C(C)C)C(=O)NC(CC(C)C)[C@@H](O)CC(=O)N[C@@H](C(=O)NC1C[C@@H](C(=O)O)C[C@@H](C(=O)O)C1)C(C)C (stereo partly specified)
9,5.40,CC(C)CC(NC(=O)C(O)c1cccc2ccccc12)[C@@H](O)CC(=O)N[C@@H](C(=O)N[C@H](C)C(=O)N[C@H](CCC(=O)O)C(=O)N[C@H](Cc1ccccc1)C(=O)O)C(C)C (stereo partly specified)
10,4.96,CC(C)CC(NC(=O)C(O)c1ccccc1OCc1ccccc1)[C@@H](O)CC(=O)N[C@@H](C(=O)N[C@H](C)C(=O)N[C@H](CCC(=O)O)C(=O)N[C@H](Cc1ccccc1)C(=O)O)C(C)C (stereo partly specified)
11,4.03,COc1cc(CC(=O)NC(CC(C)C)[C@@H](O)CC(=O)N[C@@H](C(=O)N[C@H](C)C(=O)N[C@H](CCC(=O)O)C(=O)N[C@H](Cc2ccccc2)C(=O)O)C(C)C)cc(OC)c1OC (stereo partly specified)
12,5.00,"COC(=O)[C@@H]1CC(NC(=O)[C@H](NC(=O)C[C@H](O)[C@@H](Cc2cc(F)cc(F)c2)NC(=O)C(O)c2ccccc2-c2ccccc2)C(C)C)C[C@H](C(=O)OC)C1 (single isomer, unassigned; isomer 2)"
13,5.30,CSCC[C@H](NC(=O)[C@@H](NC(=O)OC(C)(C)C)C(C)C)C(=O)NC(CC(C)C)[C@@H](O)CC(=O)N[C@@H](C(=O)NCc1cccc(OCC(=O)O)c1)C(C)C (stereo partly specified)
14,4.03,CSCC[C@H](NC(=O)[C@@H](NC(=O)OC(C)(C)C)C(C)C)C(=O)NC(CC(C)C)[C@@H](O)CC(=O)N[C@@H](C(=O)NO)C(C)C (stereo partly specified)
15,3.85,COC(=O)[C@@H]1CC(NC(=O)[C@@H](NC(=O)C[C@H](O)[C@H](CC(C)C)NC(=O)C(O)c2cccc3ccccc23)C(C)C)C[C@H](C(=O)OC)C1 (stereo partly specified)
16,4.40,CC(C)C[C@H](NC(=O)C(O)c1ccccc1Br)[C@@H](O)CC(=O)N[C@H](C(=O)NCc1ccc(C(=O)O)cc1)C(C)C (stereo partly specified)
17,4.33,COC(=O)CCCNC(=O)[C@H](NC(=O)C[C@H](O)C(CC(C)C)NC(=O)[C@H](CCSC)NC(=O)[C@@H](NC(=O)OC(C)(C)C)C(C)C)C(C)C (stereo partly specified)
18,< 4.00,CSCC[C@H](NC(=O)[C@@H](NC(=O)OC(C)(C)C)C(C)C)C(=O)NC(CC(C)C)[C@@H](O)CC(=O)N[C@@H](C(=O)NCc1ccncc1)C(C)C (stereo partly specified)
19,4.39,CO[C@](C)(C(=O)NC(CC(C)C)[C@@H](O)CC(=O)N[C@@H](C(=O)N[C@H](C)C(=O)N[C@H](CCC(=O)O)C(=O)N[C@H](Cc1ccccc1)C(=O)O)C(C)C)c1ccccc1 (stereo partly specified)

# System: HEK293
# Assay: Inhibition of A beta-secretion in transfected human embryonic kidney (HEK293) cells
# Format: functional, cell-based
# Method in brief: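 Transfected HEK-293 cells incubated with inhibitor; Aβ secretion measured and EC50 taken as the concentration giving 50% inhibition of Aβ production.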
row,SMILES,pEC50
1,"COC(=O)[C@@H]1CC(NC(=O)[C@H](NC(=O)C[C@H](O)[C@@H](Cc2cc(F)cc(F)c2)NC(=O)C(O)c2ccccc2-c2ccccc2)C(C)C)C[C@H](C(=O)OC)C1 (single isomer, unassigned; isomer 1)",5.40
2,"COC(=O)[C@@H]1CC(NC(=O)[C@H](NC(=O)C[C@H](O)[C@@H](Cc2cc(F)cc(F)c2)NC(=O)C(O)c2ccccc2-c2ccccc2)C(C)C)C[C@H](C(=O)OC)C1 (single isomer, unassigned; isomer 2)",< 5.00
